Measurements reported in ChEMBL document CHEMBL2177069, “Novel peptidomimetic compounds containing redox active chalcogens and quinones as potential anticancer agents” (Eur J Med Chem, 2012).
pIC50: −log10 of the molar value. Calls of active or inactive are those of the source. The rule behind the calls is not given here.

Assays:
A498 = assay: Cytotoxicity against human A498 cells after 24 hrs by MTT assay; format: functional, cell-based; details: A498, 24 h
In short: (§1)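 MTT assay. Cells were seeded at 50,000 cells/mL in medium with 10% fetal calf serum and grown for two days at 37 °C, 10% CO2. Serial dilutions of compound were then added for 24 h. MTT was added (final 0.5 mg/mL) for 2 h, and the formazan was pelleted, washed, dissolved in isopropanol with 0.4% HCl and read at 590 nm. IC50 is the concentration giving 50% of untreated-control absorbance, taken from dose-response curves; mean of two parallel experiments.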

MCF7 [1] = assay: Cytotoxicity against human MCF7 cells after 24 hrs by MTT assay; format: functional, cell-based; details: MCF7, 24 h; in short: as §1
A-431 [2] = assay: Cytotoxicity against human A431 cells after 24 hrs by MTT assay; format: functional, cell-based; details: A-431, 24 h; in short: as §1
HUVEC [3] = assay: Cytotoxicity against human HUVEC cells after 24 hrs by MTT assay; format: cell-based; in short: as §1
Saccharomyces cerevisiae [4] = assay: Growth inhibition of UFD2-deficient Saccharomyces cerevisiae YDL190C mutant at 20 ug/disc after 24 to 48 hrs by agar diffusion assay; format: functional; details: read-out: DIZ
In short: (§2)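 S. cerevisiae deletion mutants or wild type grown on YPD, seeded into liquid agar medium at an optical density of 0.1. 6 mm paper discs soaked with methanolic compound solution were placed on the plates and incubated at 30 °C. Growth was checked after 1 and 2 days, and the inhibition zone diameter was recorded in mm.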

Saccharomyces cerevisiae [5] = assay: Growth inhibition of RCK1-deficient Saccharomyces cerevisiae YGL158W mutant at 20 ug/disc after 24 to 48 hrs by agar diffusion assay; format: functional; details: read-out: DIZ; in short: as §2
Saccharomyces cerevisiae [6] = assay: Growth inhibition of POS5-deficient Saccharomyces cerevisiae YPL188W mutant at 20 ug/disc after 24 to 48 hrs by agar diffusion assay; format: functional; details: read-out: DIZ; in short: as §2
Saccharomyces cerevisiae [7] = assay: Growth inhibition of wild type Saccharomyces cerevisiae BY4741 at 20 ug/disc after 24 to 48 hrs by agar diffusion assay; format: functional; details: read-out: DIZ; in short: as §2
Saccharomyces cerevisiae [8] = assay: Growth inhibition of GTT2-deficient Saccharomyces cerevisiae YLL060C mutant at 20 ug/disc after 24 to 48 hrs by agar diffusion assay; format: functional; details: read-out: DIZ; in short: as §2
[9] = Cytotoxicity against human PHF cells after 24 hrs by MTT assay; format: cell-based; in short: as §1
Saccharomyces cerevisiae [10] = assay: Growth inhibition of GSH2-deficient Saccharomyces cerevisiae YOL049W mutant at 20 ug/disc after 24 to 48 hrs by agar diffusion assay; format: functional; details: read-out: DIZ; in short: as §2
Saccharomyces cerevisiae [11] = assay: Growth inhibition of SOD2-deficient Saccharomyces cerevisiae YHR008C mutant at 20 ug/disc 24 to 48 hrs by agar diffusion assay; format: functional; details: read-out: DIZ; in short: as §2
Saccharomyces cerevisiae [12] = assay: Growth inhibition of SOD1-deficient Saccharomyces cerevisiae YJR104C mutant at 20 ug/disc after 24 to 48 hrs by agar diffusion assay; format: functional; details: read-out: DIZ; in short: as §2
Saccharomyces cerevisiae [13] = assay: Growth inhibition of PST2-deficient Saccharomyces cerevisiae YDR032C mutant at 20 ug/disc 24 to 48 hrs by agar diffusion assay; format: functional; details: read-out: DIZ; in short: as §2
Saccharomyces cerevisiae [14] = assay: Growth inhibition of COX17-deficient Saccharomyces cerevisiae YLL009C mutant at 20 ug/disc after 24 to 48 hrs by agar diffusion assay; format: functional; details: read-out: DIZ; in short: as §2
Saccharomyces cerevisiae [15] = assay: Growth inhibition of WSC4-deficient Saccharomyces cerevisiae YHL028W mutant at 20 ug/disc 24 to 48 hrs by agar diffusion assay; format: functional; details: read-out: DIZ; in short: as §2
A-431 [16] = assay: Induction of oxidative stress in human A431 cells assessed as increase in superoxide free radical production after 1 hr by DHE-based by fluorescence spectrophotometric analysis; format: functional, cell-based
In short: (§3)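 Cells were seeded at 10^5 per well and given graded compound concentrations for 1 h. They were then loaded with DHE or DCF probe for 30 min in the dark. Fluorescence was read immediately: DHE ex 540/em 600 nm; DCF ex 485/em 528 nm. Results were expressed as arbitrary units per 10^5 cells.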

HUVEC [17] = assay: Induction of oxidative stress in human HUVEC cells assessed as increase in hydrogen peroxide free radical production after 1 hr by DCF-based fluorescence spectrophotometric analysis; format: cell-based; in short: as §3
HUVEC [18] = assay: Induction of oxidative stress in human HUVEC cells assessed as increase in superoxide free radical production after 1 hr by DHE-based by fluorescence spectrophotometric analysis; format: cell-based; in short: as §3
A-431 [19] = assay: Induction of oxidative stress in human A431 cells assessed as increase in hydrogen peroxide free radical production after 1 hr by DCF-based fluorescence spectrophotometric analysis; format: functional, cell-based; in short: as §3
MCF7 [20] = assay: Induction of oxidative stress in human MCF7 cells assessed as decrease in GSH level at 5 uM after 1 hr by DTNB assay relative to control; format: functional; design: scale not given: the % may be the effect or the level left
In short: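 MCF-7 cells (10^6) were treated for 1 h at 37 °C, trypsinized, and washed twice with cold PBS. GSH was extracted with chilled 5% metaphosphoric acid at 4 °C for 2 h, then the lysate was centrifuged. Supernatant was mixed with 0.2 M sodium phosphate pH 8.0 and 0.04 mM DTNB for 10 min at room temperature. Absorbance was read at 412 nm against a reagent blank, and GSH was quantified from a standard curve.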

MCF7 [21] = assay: Induction of Cell cycle arrest in human MCF7 cells assessed as G2/M phase cells at IC50 concentration after 24 hrs by PI-staining based flow cytometric analysis (reference value: 13%); format: functional
In short: (§4)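 MCF-7 cells (10^6) were treated for 24 h, with methanol as the vehicle control. Cells were fixed in cold 70% methanol at 4 °C for one day, washed with PBS, and permeabilized with 0.1% saponin in PBS. They were stained with propidium iodide plus RNase for 30 min. DNA content was read by flow cytometry, giving percentages of cells per cell-cycle phase.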

MCF7 [22] = assay: Induction of Cell cycle arrest in human MCF7 cells assessed as S phase cells at IC50 concentration after 24 hrs by PI-staining based flow cytometric analysis (reference value: 19%); format: functional; in short: as §4
MCF7 [23] = assay: Induction of Cell cycle arrest in human MCF7 cells assessed as G0/1 phase cells at IC50 concentration after 24 hrs by PI-staining based flow cytometric analysis (reference value: 68%); format: functional; in short: as §4

Row | SMILES | pIC50 (A498) | pIC50 (MCF7 [1]) | pIC50 (A-431 [2]) | pIC50 (HUVEC [3]) | zone of inhibition at 20 µg/disc (Saccharomyces cerevisiae [4]) | zone of inhibition at 20 µg/disc (Saccharomyces cerevisiae [5]) | zone of inhibition at 20 µg/disc (Saccharomyces cerevisiae [6]) | zone of inhibition at 20 µg/disc (Saccharomyces cerevisiae [7]) | zone of inhibition at 20 µg/disc (Saccharomyces cerevisiae [8]) | pIC50 [9] | zone of inhibition at 20 µg/disc (Saccharomyces cerevisiae [10]) | zone of inhibition at 20 µg/disc (Saccharomyces cerevisiae [11]) | zone of inhibition at 20 µg/disc (Saccharomyces cerevisiae [12]) | zone of inhibition at 20 µg/disc (Saccharomyces cerevisiae [13]) | zone of inhibition at 20 µg/disc (Saccharomyces cerevisiae [14]) | zone of inhibition at 20 µg/disc (Saccharomyces cerevisiae [15]) | Activity (HUVEC [17]) | Activity (HUVEC [18]) | also measured
1 | CC1=C(SCCC(=O)OC(C[Se]C2=C(C)C(=O)c3ccccc3C2=O)C(=O)NC(C)(C)C)C(=O)c2ccccc2C1=O (centres undefined) | 5.52 | 5.52 | 6.00 | 6.00 | – | – | – | – | – | – | – | – | – | – | – | – | – | – | –
2 | CC1=C(SCCC(=O)OC(C[Se]c2ccccc2)C(=O)NC(C)(C)C)C(=O)c2ccccc2C1=O (centres undefined) | < 4.00 | 4.85 | 5.15 | 4.47 | 0 mm | 9 mm | 9 mm | 0 mm | 12 mm | 4.59 | 9 mm | 12 mm | 15 mm | 12 mm | 0 mm | 11 mm | – | – | –
3 | CC1=C([Se]CC(OC(=O)c2ccc(-c3c4nc(c(-c5ccccc5)c5ccc([nH]5)c(-c5ccccc5)c5nc(c(-c6ccccc6)c6ccc3[nH]6)C=C5)C=C4)cc2)C(=O)NC(C)(C)C)C(=O)c2ccccc2C1=O (centres undefined) | < 4.00 | < 4.00 | < 4.00 | < 4.00 | – | – | – | – | – | < 4.00 | – | – | – | – | – | – | – | – | –
4 | CC1=C(SCCC(=O)OC(CC[Se]c2ccccc2)C(=O)NC(C)(C)C)C(=O)c2ccccc2C1=O (centres undefined) | < 4.00 | 4.59 | < 4.00 | 4.89 | 10 mm | 0 mm | 0 mm | 0 mm | 0 mm | 4.96 | 0 mm | 0 mm | 10 mm | 12 mm | 10 mm | 11 mm | Non-toxic | Non-toxic | Activity (A-431 [16]): Active
5 | CC1=C(SCCC(=O)OC(CC[Se]c2ccccc2)C(=O)NCCCCCC(=O)OCc2ccccc2)C(=O)c2ccccc2C1=O (centres undefined) | < 4.00 | 4.72 | < 4.00 | 4.77 | 0 mm | 0 mm | 0 mm | 0 mm | 17 mm | 4.68 | 0 mm | 12 mm | 13 mm | 11 mm | 0 mm | 11 mm | Non-toxic | Non-toxic | Activity (A-431 [19]): Active
6 | CC(C)(C)NC(=O)COC(=O)c1ccc(-c2c3nc(c(-c4ccccc4)c4ccc([nH]4)c(-c4ccccc4)c4nc(c(-c5ccccc5)c5ccc2[nH]5)C=C4)C=C3)cc1 | < 4.00 | < 4.00 | < 4.00 | < 4.00 | – | – | – | – | – | < 4.00 | – | – | – | – | – | – | – | – | –
7 | CC1=C([Se]CC(OC(=O)[C@@H](CSSC(C)(C)C)NC(=O)OC(C)(C)C)C(=O)NC(C)(C)C)C(=O)c2ccccc2C1=O (some centres undefined) | 5.30 | 5.52 | 5.70 | 5.70 | 0 mm | 14 mm | 11 mm | 0 mm | 20 mm | 5.40 | 14 mm | 18 mm | 21 mm | 11 mm | 14 mm | 20 mm | Non-toxic | Non-toxic | Activity (MCF7 [20]): 46%; Activity (A-431 [19]): Active; Activity (MCF7 [21]): 1.6%; Activity (MCF7 [22]): 3.9%; Activity (MCF7 [23]): 95%
8 | CC1=C(SCCC(=O)OC(C[Se]c2ccccc2)C(=O)NCCCCCC(=O)OCc2ccccc2)C(=O)c2ccccc2C1=O (centres undefined) | < 4.00 | 5.00 | < 4.00 | 4.64 | 0 mm | 0 mm | 0 mm | 0 mm | 0 mm | 4.30 | 0 mm | 13 mm | 18 mm | 12 mm | 0 mm | 12 mm | – | – | –
9 | CC(C)(C)NC(=O)C(C[Se]c1ccccc1)OC(=O)c1ccc(-c2c3nc(c(-c4ccccc4)c4ccc([nH]4)c(-c4ccccc4)c4nc(c(-c5ccccc5)c5ccc2[nH]5)C=C4)C=C3)cc1 (centres undefined) | < 4.00 | < 4.00 | < 4.00 | < 4.00 | – | – | – | – | – | < 4.00 | – | – | – | – | – | – | – | – | –
10 | CC1=C([Se]CC(OC(=O)CNC(=O)OC(C)(C)C)C(=O)NCCCCCC(=O)OCc2ccccc2)C(=O)c2ccccc2C1=O (centres undefined) | 5.15 | 5.40 | 5.30 | 4.44 | 0 mm | 0 mm | 0 mm | 0 mm | 18 mm | 5.22 | 0 mm | 25 mm | 20 mm | 11 mm | 0 mm | 14 mm | – | – | Activity (MCF7 [20]): 76%
